Sampled rows, rich in hits. Any-hit rate of the full collection: about 4.2%.
SKKanGAS inh: blocks kanamycin growth of S. pyogenes SKKanGAS strain | BacTiter-Glo, 6 h | inhibition, % at 7.5 µM | hit rate 1.3% among 300,000 | AID 1662;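 active = mean replicate score, as percent of positive control median, at least 50; inconclusive = mean below 50 but one replicate at or above 50; inactive = mean and every replicate below 50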;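 note: strain carries kanamycin resistance gene driven by streptokinase promoter and grows in 40 µg/ml kanamycin; loss of luminescence reflects streptokinase promoter inhibition or plain growth inhibition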
Autophagy mod: alters autophagy in cells; MEF GFP-LC3 puncta imaging; test concentration mostly 10 µM; calls only at 10 µM (by protocol); hit rate 0.98% among 190,000; AID 463193;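 active = percentage of spot-positive cells more than 3 SD above its plate mean, without a fluorescence outlier flag or 80% toxicity; inconclusive = no clear call, values can overlap the other calls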
WT yeast gro inh: growth inhibition of WT yeast, mitochondrial fusion screen | inhibition, % at 10 µM | hit rate 2.1% among 190,000 | mitochondrial fusion phenotypic screen, WT strain; in the data active = inhibition above about 58%; tested in S. cerevisiae
Rad51 HR inh: Rad51 (human) homologous recombination inhibition; Q06609; hRad51 DNA strand exchange, fluorescence dequenching; inhibition, % at 10 µM; hit rate 0.085% among 200,000; AID 1385;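 active = inhibition above 40% at the single screening dose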
Target sequence (Q06609 whole entry, looked up): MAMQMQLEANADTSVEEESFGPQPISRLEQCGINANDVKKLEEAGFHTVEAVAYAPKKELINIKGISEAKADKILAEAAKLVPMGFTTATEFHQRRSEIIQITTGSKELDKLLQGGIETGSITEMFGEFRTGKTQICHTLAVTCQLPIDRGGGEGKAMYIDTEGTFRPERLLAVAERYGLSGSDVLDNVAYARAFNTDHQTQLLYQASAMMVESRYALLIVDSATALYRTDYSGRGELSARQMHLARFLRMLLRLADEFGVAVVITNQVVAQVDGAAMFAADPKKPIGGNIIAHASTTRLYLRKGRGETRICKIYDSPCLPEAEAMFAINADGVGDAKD
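Test system: preformed human Rad51 ssDNA filaments. Compound dosing: single dose, 10 µM final compound. Incubation: filaments 15 min 37 °C, then compound 30 min. Technique: FRET fluorescence dequenching, excitation 485 nm, emission 520 nm. Read-out basis: percent inhibition from fluorescence, normalised to plate control and blank means. Benchmarks: plate controls and plate blanks.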
KCC2 mod: KCC2 (human) Cl- transport modulation | hit rate 2.2% among 190,000 | KCC2 cells, thallium flux FluoZin-2 fluorescence | AID 1456 | B-score of Tl+ flux slope (higher = more flux/activation; lower = inhibition) at 10 µM | Q9H2X9;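 active = thallium flux slope and its plate-corrected score both differing from the plate sample mean at a set confidence after two filtering rounds, in either direction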;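 note: slope of fluorescence scaled to starting intensity during 10 to 20 s after thallium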
Ins promoter up: MIN6 insulin promoter up-regulation | z-score at 5 µM | MIN6 insulin promoter-GFP reporter, high-content imaging; stronger effect = higher value | hit rate 0.3% among 190,000;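 active = z-score above 3 at 5 µM with at least 500 cells counted in the well; inconclusive = wells under 500 cells, flagged as cytotoxic or low count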
KCC2 sec1: KCC2 (human) modulation, secondary assay. shares compounds with KCC2 mod. HEK293-KCC2, thallium flux, FluoZin2 fluorescence; stronger effect = higher value. normalised thallium flux (F/F0 slope) at 10 µM. hit rate 15% among 3,700. AID 1713;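 active = thallium flux slope above the same plate's solvent-only control mean plus 3 SD; inconclusive = the two replicate wells disagree; inactive = no significant difference from solvent-only control wells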
KCC2 bumet counter: thallium flux despite bumetanide block in KCC2 cells, secondary assay 3 | hit rate 49% among 3,700 | normalized thallium flux at 10 µM | HEK293-KCC2 + bumetanide/ouabain, thallium flux FluoZin2; stronger effect = higher value | shares compounds with KCC2 mod;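 active = thallium entry rate above the same plate's blocked-transporter control wells by more than 3 SD; inconclusive = the two repeat wells disagree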;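 note: raw slope of fluorescence over initial fluorescence between 10 and 20 s after thallium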
KCC2 secondary2: confirmation of human KCC2 transport modulators | shares compounds with KCC2 mod | HEK293-KCC2, thallium flux FluoZin2 fluorescence; actives lie on both sides; F/F0 rise rate, 10–20 s post-thallium | normalized thallium flux at 10 µM | hit rate 23% among 3,700;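 active = thallium flux slope more than 3 SD above or below the plate's solvent-only control mean, mostly below; inconclusive = the two repeat wells disagreed; inactive = no significant shift from solvent-only controls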
HEK counter1: acts in parental HEK cells, KCC2 counter-screen. shares compounds with KCC2 mod. HEK293 parental cells, thallium flux FluoZin2, ouabain; baseline-ratio fluorescence slope, 10–20 s after thallium. thallium flux rate (normalised fluorescence) at 10 µM. hit rate 46% among 3,700. AID 1716;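 active = thallium flux rate significantly above the same plate's solvent-only control wells, beyond their mean plus 3 SD; inconclusive = the two replicate wells gave conflicting results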
KCC2 retest ouab: KCC2 (human) modulation, ouabain retest; shares compounds with KCC2 mod; HEK293-KCC2, thallium flux FluoZin2 fluorescence; bidirectional: low = inhibitor, high = activator; raw Tl+ flux slope (below DMSO = inhibition, above = activation) at 10 µM; hit rate 48% among 3,700;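 active = thallium flux slope beyond 3 SD from same-plate DMSO control mean in most replicates, usually higher, sometimes lower; inconclusive = repeat tests gave conflicting results; inactive = no significant difference from controls in most replicates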;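 note: slope of initial-normalized fluorescence between seconds 10 and 20 after thallium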
HEK293 Tl flux2: parental HEK flux effect, counter-screen 2; shares compounds with KCC2 mod; HEK293 parental, thallium flux FluoZin-2 fluorescence slope; thallium flux slope at 10 µM; hit rate 33% among 3,700; AID 1718;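 active = thallium flux slope above the same plate's solvent-control mean plus 3 SD in both duplicate wells; inconclusive = duplicate wells that disagreed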;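 note: run without ouabain in cells lacking the KCC2 cotransporter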
A number is an active result.

Screening CCN(CC)C(=O)Cn1cc(S(=O)(=O)CC(=O)Nc2cc(C)on2)c2ccccc21 returned SKKanGAS inh inactive.
`CCC(Oc1ccccc1)C(=O)Nc1ccc(C)c(S(=O)(=O)N2CCOCC2)c1` (centres undefined) gave SKKanGAS inh inactive.
COc1ccc(/C=C2\CCCC3C2=NC(=S)NC3c2ccc(OC)cc2)cc1 (centres undefined) was read as SKKanGAS inh inactive, Autophagy mod inactive, WT yeast gro inh 71.6, KCC2 mod inactive and Ins promoter up inactive.
For CC(C)(C)OC(=O)NCCCC1=CC2=CC(=O)C(C)(OC(=O)C3CCCC3)C(=O)C2=CO1 (centres undefined) the results were SKKanGAS inh inactive and Rad51 HR inh inactive.
COc1cc(SC)ccc1C(=O)NCCOc1c(C)cc(C)cc1C was read as SKKanGAS inh inactive, Autophagy mod inactive, WT yeast gro inh inactive, Rad51 HR inh inactive, KCC2 mod inactive and Ins promoter up inactive.
For CC(OC(=O)c1ccccc1NCc1ccco1)C(=O)Nc1ncc(Cl)cc1Cl (centres undefined) the results were SKKanGAS inh inactive, Autophagy mod inactive, WT yeast gro inh inactive, Rad51 HR inh inactive, KCC2 mod -3.02, KCC2 sec1 inactive, KCC2 bumet counter inactive, KCC2 secondary2 inactive, HEK counter1 inactive, KCC2 retest ouab inconclusive and HEK293 Tl flux2 inconclusive.
`CC(c1ccncn1)N(C)C(=O)c1ccc2oc(Cc3ccccc3)nc2c1` (centres undefined) gave SKKanGAS inh inactive.
For NC(=S)N=Nc1c(O)n(CCCl)c2ccc(Br)cc12 the results were SKKanGAS inh inactive, Rad51 HR inh inactive, KCC2 mod 29, Ins promoter up inactive, KCC2 sec1 0.017, KCC2 bumet counter 0.069, KCC2 secondary2 inactive, HEK counter1 0.03, KCC2 retest ouab 0.042 and HEK293 Tl flux2 0.015.
Cc1ccccc1OCc1n[nH]c(=S)n1Cc1ccccc1 was read as SKKanGAS inh inactive, Autophagy mod active, WT yeast gro inh 73.0, Rad51 HR inh inactive, KCC2 mod 6.07, Ins promoter up inactive, KCC2 sec1 inactive, KCC2 bumet counter 0.0288, KCC2 secondary2 0.0407, HEK counter1 0.0241, KCC2 retest ouab 0.0299 and HEK293 Tl flux2 0.0307.
CCOC(=O)c1c(NC(=S)NCc2ccccc2)sc2c1CCN(C(=O)OCC)C2 was read as SKKanGAS inh inactive, Rad51 HR inh inactive, KCC2 mod 4.7, Ins promoter up inactive, KCC2 sec1 inconclusive, KCC2 bumet counter 0.025, KCC2 secondary2 inactive, HEK counter1 0.014, KCC2 retest ouab inactive and HEK293 Tl flux2 0.012.
For CCc1cc(/C(Cc2ccccn2)=N\Nc2ccccc2)c(O)cc1O the results were SKKanGAS inh inactive, Autophagy mod inactive, WT yeast gro inh inactive, Rad51 HR inh inactive, KCC2 mod inactive and Ins promoter up inactive.
For Cn1c(-c2csc(-c3ccccc3)n2)n[nH]c1=S the results were SKKanGAS inh inactive, Autophagy mod inactive, WT yeast gro inh inactive, Rad51 HR inh inactive, KCC2 mod 5.23, Ins promoter up inactive, KCC2 sec1 inactive, KCC2 bumet counter 0.0207, KCC2 secondary2 inactive, HEK counter1 0.0171, KCC2 retest ouab 0.0276 and HEK293 Tl flux2 0.0205.
Cc1ccc(C)c(S(=O)(=O)N2CCN(C(=O)c3ccc(OCc4c(C)noc4C)cc3)CC2)c1 was read as SKKanGAS inh inactive.
CC(C)OCCCn1c(-c2ccc(Br)cc2)c[nH]c1=S was read as SKKanGAS inh inactive, Autophagy mod inactive, WT yeast gro inh inactive, Rad51 HR inh inactive, KCC2 mod 9.5, Ins promoter up inactive, KCC2 sec1 inactive, KCC2 bumet counter 0.043, KCC2 secondary2 inactive, HEK counter1 0.02, KCC2 retest ouab 0.04 and HEK293 Tl flux2 0.013.
For O=C(CN1C(=O)c2ccccc2S1(=O)=O)NCCSCc1c(F)cccc1Cl the results were SKKanGAS inh inactive.
Screening O=C(N/N=C/c1ccc(Br)s1)c1ccco1 returned SKKanGAS inh inactive, Rad51 HR inh inactive, KCC2 mod 7.1, Ins promoter up inactive, KCC2 sec1 inactive, KCC2 bumet counter 0.011, KCC2 secondary2 inactive, HEK counter1 0.016, KCC2 retest ouab inactive and HEK293 Tl flux2 0.013.
`CC(=O)Cc1nsc(NC(=O)c2ccc(-c3ccc(Cl)cc3Cl)o2)n1` gave SKKanGAS inh inactive, Autophagy mod inactive, WT yeast gro inh inactive, Rad51 HR inh inactive and Ins promoter up inactive.
`Cc1ccc(C)c(NC(=O)CSc2nnc(C3CCCCC3)o2)c1` gave SKKanGAS inh inactive.

Screens as filed in PubChem.
